Consider 29 compounds from ChEMBL document CHEMBL4477212 (J Med Chem, 2016).

For data set [1], the system named is Human immunodeficiency virus 1. The data set is described as follows: Antiviral activity against HIV1 3B infected in human CEM-SS cells assessed as reduction of virus-induced cytopathic effect at 10 uM after 6 days by MTS assay. The format is functional. The arrangement: scale not given: the % may be the effect or the level left. Summed up: (§1)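 Single-concentration screen (10 μM) in CEM-SS cells infected with pre-titered HIV-1 IIIB, sized so virus control wells lose 70–95% viability. Incubation was 6 days and read-out was by MTS. Percent CPE reduction was calculated against virus control wells (cells plus virus). Percent viability was calculated against cell-only control wells. Plates included compound toxicity and colorimetric controls, and AZT as positive control.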
(In general: Cytopathic effects are the visible damage that an infection or toxin causes in cultured cells.)

For data set [2], the target named is Human immunodeficiency virus type 1 integrase (Human immunodeficiency virus 1, UniProt Q7ZJM1). The data set is described as follows: Inhibition of HIV1 recombinant integrase expressed in Escherichia coli using [32P]-labeled oligonucleotide as substrate after 60 mins by strand transfer activity assay.
The test system of data set [3] is CEM-SS. As to the kind of experiment: Cytotoxicity against human CEM-SS cells assessed as cell viability at 10 uM after 6 days by MTS assay. The format is cell-based. The following applies: 144 h. Summed up:
as §1
Background: Tetrazolium dyes change colour on reduction, which living cells bring about.

The nature of data set [4]: Half life of the compound in DPBS. Format: physicochemical.
The subject of data set [5] is Human immunodeficiency virus 1. The data set is described as follows: Antiviral activity against HIV1 infected in human P4R5 cells assessed as reduction of virus replication preincubated with cells for 24 hrs followed by viral infection for 48 hrs by 4-methylumbelliferylgalactoside-based MAGI assay. The format is functional, organism-based.
For data set [6], the target named is Human immunodeficiency virus type 1 reverse transcriptase (Human immunodeficiency virus 1, UniProt Q72547). As to the kind of experiment: Inhibition of RNase H activity of full length HIV1 reverse transcriptase using RNA-DNA duplex HTS-1 substrate.
A short description of data set [7]: Aqueous solubility of the compound in DPBS. The note with it: buffer. Format: physicochemical.
Data set [8] can be described thus: Intrinsic clearance in human liver microsomes during phase 1 measured per mg of protein. Format: ADME, Microsome. (Liver microsomes are a subcellular fraction often used to study metabolism.)
The nature of data set [9]: Intrinsic clearance in mouse liver microsomes assessed as glucuronidation during phase 2 measured per mg of protein. Format: ADME, Microsome.
The nature of data set [10]: Half life in mouse plasma. Format: ADME, cell-free.
Data set [11] is described as follows: Half life in human plasma. Format: ADME, cell-free.
Data set [12] concerns CEM-SS. The data set is described as follows: Cytotoxicity against human CEM-SS cells assessed as cell death after 6 days by MTS assay. Format: cell-based. The following applies: 144 h. Summed up:
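Dose-response format in CEM-SS cells exposed to compound alone (toxicity control wells) alongside the HIV-1 IIIB cytoprotection plates. Incubation was 6 days and viability was measured by MTS. CC50 is the concentration giving 50% cell death, determined from the dose-response data.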

Data set [13] is described as follows: Therapeutic index, ratio of CC50 for human CEM-SS cells to EC50 for HIV1 3B infected in human CEM-SS cells. The note with it: read-out: Ratio CC50/EC50. The format is toxicity, cell-based.
Data set [14] is described as follows: Intrinsic clearance in human liver microsomes assessed as glucuronidation during phase 2 measured per mg of protein.
The subject of data set [15] is Human immunodeficiency virus 1. As to the kind of experiment: Antiviral activity against HIV1 3B infected in human CEM-SS cells assessed as reduction of virus-induced cytopathic effect after 6 days by MTS assay. Format: functional, organism-based. The following applies: Human immunodeficiency virus 1, 3B, 144 h.
A short description of data set [16]: Plasma protein binding in human. Format: ADME, cell-free.
Data set [17] is described as follows: Plasma protein binding in mouse. Format: ADME, cell-free.

In brackets after ≈: the same amount, converted by molar mass. A value given as a limit tells only on which side of the number the result lay.

Sequence of Human immunodeficiency virus type 1 integrase (Q7ZJM1 whole entry): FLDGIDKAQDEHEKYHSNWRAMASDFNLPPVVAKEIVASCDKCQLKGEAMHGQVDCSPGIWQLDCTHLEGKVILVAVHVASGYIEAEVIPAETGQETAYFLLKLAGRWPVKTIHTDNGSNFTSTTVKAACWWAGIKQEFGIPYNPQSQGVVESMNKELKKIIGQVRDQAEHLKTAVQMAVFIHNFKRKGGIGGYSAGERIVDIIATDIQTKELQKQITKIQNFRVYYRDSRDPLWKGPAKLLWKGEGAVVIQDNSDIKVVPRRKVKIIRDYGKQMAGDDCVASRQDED

As to `O=C(NCc1ccccc1)c1c(Nc2ccccc2)[nH]c(=O)n(O)c1=O`, the Activity in data set [1] turned out to be 0%; in [3] it was 21%. Moreover, the IC50 (as a rule, the midpoint of a concentration-inhibition curve) in data set [2] is > 100000 nM.
The like results for `O=C(NCc1ccccc1)c1c(Nc2ccc(-c3ccccc3)cc2)[nH]c(=O)n(O)c1=O` were, in that order, 0%, 13% and > 100000 nM.
The like results for `CCNc1[nH]c(=O)n(O)c(=O)c1C(=O)NCCc1ccccc1` were, in that order, 99%, 87% and 100 nM.
In the same order, the values of `CCCNc1[nH]c(=O)n(O)c(=O)c1C(=O)NCc1cccc(Cl)c1F` are 33%, 48% and 58 nM.
As for `Nc1[nH]c(=O)n(O)c(=O)c1C(=O)NCc1ccccc1`, the Activity is on record as 99% in data set [1] and 100% in data set [3]. Also, the IC50 in [2] is 900 nM.
As for `CCNc1[nH]c(=O)n(O)c(=O)c1C(N)=O`, in data set [2], the IC50 was > 100000 nM.
Take `CCNc1[nH]c(=O)n(O)c(=O)c1C(=O)NCCCl`: the figures for the Activity in [1] and in [3] were 5.1% and 100%, respectively. For the same compound, in data set [2], the IC50 was > 100000 nM.
For `CCNc1[nH]c(=O)n(O)c(=O)c1C(=O)NCc1cc(F)cc(F)c1`, the Activity in [1] and in [3] was 100% throughout. Also, the IC50 in data set [2] was determined as 230 nM.
In the case of `CNc1[nH]c(=O)n(O)c(=O)c1C(=O)NCc1cccc(F)c1`, the Activity is recorded as 100% in data set [1] and 95% in data set [3]. The IC50 in data set [2] was 250 nM.
In the case of `CNc1[nH]c(=O)n(O)c(=O)c1C(=O)NCc1ccccc1`, the Activity in data set [1] amounted to 100%; in [3] it was 98%. In data set [4], the half-life (commonly the time needed for the level to fall by half in the phase considered) is > 24 h. The EC50 (in general, the concentration that produces a half-maximal response) came to 3700 nM in [5] and 830 nM in data set [15]. In addition, the IC50 worked out at 61 nM in data set [6] and 80 nM in [2]. Besides, in data set [7], the solubility (in general, the dissolved amount per volume that the medium holds) is 138 µM (≈ 40.1 µg/mL). Further, the results for the CLH in data set [8], in [9] and in data set [14] were 0.8 µL/min/mg, 500 µL/min/mg and 51 µL/min, respectively. The t1/2 in [10] and in data set [11] was > 24 h throughout. The CC50 (as a rule, the concentration at which the toxic effect on the cells reaches its halfway point) in [12] is 58000 nM. Moreover, in data set [13], the selectivity ratio was determined as 70. The PPB in data set [16] is 99.2%; in [17], 70.9%.
Consider `CNc1[nH]c(=O)n(O)c(=O)c1C(=O)NCc1cccc(Cl)c1F`, for which the Activity in data set [1] and in [3] was 100% each time. Further, in data set [2], the IC50 worked out at 110 nM.
`CCNc1[nH]c(=O)n(O)c(=O)c1C(=O)NCc1ccc(C)c(F)c1`: the Activity in [1] and in data set [3] was 100% in each case. Besides, the half-life in data set [4] was > 24 h. For the same compound, the EC50 in data set [5] turned out to be 1300 nM; in [15] it was 150 nM. Also, the figures for the IC50 in data set [6] and in data set [2] were 20 nM and 51 nM, respectively. The compound further yielded a solubility in data set [7] of 81 µM (≈ 27.2 µg/mL). The figures for the CLH in [8], in data set [9] and in data set [14] were < 0.1 µL/min/mg, 1342 µL/min/mg and 357 µL/min, respectively. The t1/2 in [10] and in data set [11] was > 24 h each time. For the same compound, the CC50 in data set [12] was determined as 20000 nM. Besides, in [13], the selectivity ratio came to 130. Also, the results for the PPB in data set [16] and in data set [17] were 98.9% and 95.9%, respectively.
With `O=C(NCc1ccc(F)cc1)c1c2n(c(=O)n(O)c1=O)CCCN2`, the Activity amounted to 0% in [1] and 5.5% in data set [3]. Moreover, the IC50 in data set [2] was determined as 430 nM.
As for `CCNc1[nH]c(=O)n(O)c(=O)c1C(=O)NCc1ccc(F)cc1`, the Activity in data set [1] worked out at 100%; in data set [3] it was 99%. Also, the half-life in data set [4] was > 24 h. Also, the EC50 in [5] turned out to be 90 nM; in data set [15], 33 nM. Besides, the figures for the IC50 in data set [6] and in data set [2] were 11 nM and 49 nM, respectively. For the same compound, the solubility in data set [7] turned out to be 150 µM (≈ 48.3 µg/mL). The CLH in [8] was < 0.1 µL/min/mg; in data set [9] it was 1240 µL/min/mg. Besides, the t1/2 in data set [10] and in data set [11] was > 24 h throughout. The CC50 in data set [12] came to 19000 nM. Further, in data set [13], the selectivity ratio is 580. The PPB in data set [16] turned out to be 99.4%; in [17] it was 86.5%.
As to `CCNc1[nH]c(=O)n(O)c(=O)c1C(=O)NCc1ccc(F)c(F)c1`, the Activity in data set [1] and in [3] was 100% each time. The EC50 is 300 nM in data set [5] and 49 nM in data set [15]. The IC50 in data set [6] amounted to 26 nM; in data set [2] it was 77 nM. In data set [12], the CC50 was determined as 21000 nM. The selectivity ratio in data set [13] came out at 430.
`CC(C)Nc1[nH]c(=O)n(O)c(=O)c1C(=O)NCc1ccccc1`: the Activity stood at 98% in [1] and 90% in data set [3]. In addition, in [2], the IC50 came to 150 nM.
The like results for `CNc1[nH]c(=O)n(O)c(=O)c1C(=O)NCc1ccc(F)cc1` were, in that order, 100%, 89% and 110 nM.
In the same order, the values of `O=C(NCc1ccccc1)c1c(NC2CC2)[nH]c(=O)n(O)c1=O` are 98%, 91% and 210 nM.
The like results for `CCNc1[nH]c(=O)n(O)c(=O)c1C(=O)NCc1cc(F)ccc1F` were, in that order, 92%, 87% and 68 nM.
With `CCNc1[nH]c(=O)n(O)c(=O)c1C(=O)NCc1ccccc1`, the Activity in data set [1] and in data set [3] was 100% in each case. Besides, the half-life in [4] is > 24 h. Moreover, the EC50 in data set [5] was determined as 300 nM; in data set [15] it was 61 nM. The values for the IC50 in data set [6] and in data set [2] were 42 nM and 33 nM, respectively. For the same compound, the solubility in data set [7] was 1091 µM (≈ 332 µg/mL). Besides, the CLH is < 0.1 µL/min/mg in [8], 732 µL/min/mg in data set [9] and 355 µL/min in data set [14]. For the same compound, the t1/2 in [10] and in data set [11] was > 24 h in each case. In addition, the CC50 in data set [12] was 23000 nM. For the same compound, the selectivity ratio in data set [13] worked out at 380. Also, the PPB in data set [16] is listed as 99.1%; in data set [17], 83.9%.
For the compound `CCNc1[nH]c(=O)n(O)c(=O)c1C(=O)NCc1cc(F)ccc1Cl`, the Activity came to 62% in data set [1] and 73% in [3]. For the same compound, the IC50 in [2] was determined as 95 nM.
As to `CCNc1[nH]c(=O)n(O)c(=O)c1C(=O)NCc1ccc(F)cc1F`, the Activity is 100% in data set [1] and 92% in data set [3]. Besides, the EC50 was 70 nM in [5] and 32 nM in data set [15]. The IC50 in data set [6] was 10 nM; in data set [2], 48 to 68 nM. For the same compound, the CC50 in data set [12] turned out to be 47000 nM. Also, in data set [13], the selectivity ratio amounted to 1500.
In the case of `CCNc1[nH]c(=O)n(O)c(=O)c1C(=O)NCc1cccc(F)c1`, the Activity is listed as 100% in [1] and 90% in data set [3]. Also, the IC50 in data set [2] was 68 nM.
Turning to `CC(C)(C)Nc1[nH]c(=O)n(O)c(=O)c1C(=O)NCc1ccccc1`, the Activity worked out at 0% in [1] and 17% in data set [3]. Also, the IC50 in data set [2] amounted to 81 nM.
Consider `CCNc1[nH]c(=O)n(O)c(=O)c1C(=O)Oc1ccccc1`, for which the values for the Activity in [1] and in data set [3] were 50% and 100%, respectively. Also, in data set [2], the IC50 is > 100000 nM.
For `CCNc1[nH]c(=O)n(O)c(=O)c1C(=O)NCc1ccc(Cl)c(F)c1`, the Activity in [1] and in data set [3] was 100% each time. Moreover, the results for the EC50 in data set [5] and in data set [15] were 800 nM and 190 nM, respectively. Also, the IC50 in [6] is 22 nM; in data set [2] it was 120 nM. Also, the CC50 in [12] is 19000 nM.
As for `CCNc1c(C(=O)NCc2ccc(F)cc2)c(=O)n(O)c(=O)n1C`, the Activity in data set [1] was 6.5%; in [3], 10%. The IC50 in [2] is > 100000 nM.
In the same order, the values of `CCNc1[nH]c(=O)n(O)c(=O)c1C(=O)Nc1ccccc1` are 11%, 27% and 35000 nM.
In the case of `CCCNc1[nH]c(=O)n(O)c(=O)c1C(=O)NCc1ccccc1`, the Activity in data set [1] was found to be 100%; in data set [3], 97%. In data set [2], the IC50 is 66 nM.
